Bioassay records deposited in PubChem BioAssay by several laboratories.
Compounds with a hit are over-represented: about 3.7% of the library has one in this group of screens.
NPY-Y1 PAM-ag: NPY-Y1 receptor potentiators or agonists, primary screen, cell-based | Neuropeptide Y receptor type 1 (Homo sapiens), P25929 | NPY-Y1 expressing cells, potentiator/agonist activation | activation, % at 3.6 µM | 220,000 tested, 0.37% active; in the data active means activation above about 33%, passing the limit was not always enough;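 further: cells stimulated with NPY at EC10 then isoproterenol at EC100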
Cl transport mod: KCC2 cotransporter modulators, thallium flux, primary screen, cell-based, HEK293 KCC2, FluoZin-2 fluorescence, MLSMR; KCC2 cells, thallium flux FluoZin-2 fluorescence; Solute carrier family 12 member 5 (Homo sapiens), Q9H2X9; 190,000 tested, 2.2% active; B-score of Tl+ flux slope (higher = more flux/activation; lower = inhibition) at 10 µM; AID 1456, 2008;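 active means thallium flux slope and its plate-corrected score both differing from the plate sample mean at a set confidence after two filtering rounds, in either direction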;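 further: slope of fluorescence scaled to starting intensity during 10 to 20 s after thallium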
Target sequence (Q9H2X9 whole entry, looked up): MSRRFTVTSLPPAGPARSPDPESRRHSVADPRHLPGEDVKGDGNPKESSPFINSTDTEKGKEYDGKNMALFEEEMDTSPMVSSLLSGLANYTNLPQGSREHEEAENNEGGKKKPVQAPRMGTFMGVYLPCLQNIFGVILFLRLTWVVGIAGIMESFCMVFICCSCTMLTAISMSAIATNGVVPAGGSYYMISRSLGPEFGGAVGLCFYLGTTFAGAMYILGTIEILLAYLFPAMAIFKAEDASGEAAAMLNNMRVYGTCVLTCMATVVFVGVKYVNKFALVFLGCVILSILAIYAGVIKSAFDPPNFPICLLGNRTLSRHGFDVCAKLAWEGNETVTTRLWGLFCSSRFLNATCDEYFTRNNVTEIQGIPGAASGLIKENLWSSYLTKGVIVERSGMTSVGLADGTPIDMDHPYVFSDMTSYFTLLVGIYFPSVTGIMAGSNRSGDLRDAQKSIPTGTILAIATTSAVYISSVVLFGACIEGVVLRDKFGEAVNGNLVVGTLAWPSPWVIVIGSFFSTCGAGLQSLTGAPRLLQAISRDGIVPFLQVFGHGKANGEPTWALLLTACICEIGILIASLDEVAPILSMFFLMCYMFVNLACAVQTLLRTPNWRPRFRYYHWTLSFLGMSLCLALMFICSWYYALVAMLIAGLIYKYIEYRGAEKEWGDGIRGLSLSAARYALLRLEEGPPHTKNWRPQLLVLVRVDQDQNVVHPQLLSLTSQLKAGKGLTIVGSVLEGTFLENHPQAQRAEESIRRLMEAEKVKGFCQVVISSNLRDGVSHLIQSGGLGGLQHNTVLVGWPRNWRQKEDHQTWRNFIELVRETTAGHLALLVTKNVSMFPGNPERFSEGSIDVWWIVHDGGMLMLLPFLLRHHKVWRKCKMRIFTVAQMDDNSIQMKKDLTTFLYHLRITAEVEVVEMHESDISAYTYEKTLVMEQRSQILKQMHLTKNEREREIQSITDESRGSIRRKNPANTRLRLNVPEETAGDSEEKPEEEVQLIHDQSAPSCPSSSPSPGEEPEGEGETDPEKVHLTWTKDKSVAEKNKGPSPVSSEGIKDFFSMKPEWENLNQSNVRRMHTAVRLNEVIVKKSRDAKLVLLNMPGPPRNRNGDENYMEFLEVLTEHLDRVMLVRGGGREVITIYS
NPY-Y2 PAM-ag: NPY-Y2 potentiators or agonists, primary screen, cell-based; Neuropeptide Y receptor type 2 (Homo sapiens), P49146; cells expressing NPY-Y2, potentiator/agonist read-out; activation, % at 3.6 µM; 220,000 tested, 0.45% active; AID 1359, 2008; in the data active means activation above about 27%;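 further: cells stimulated with NPY near EC25 plus isoproterenol at EC100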
NPY Y1 blocker: NPY-Y1 receptor antagonists, primary screen, cell-based. 200,000 tested, 1% active. HEK293-CNG Y1 cells, membrane potential fluorescence; NPY at EC95, then isoproterenol. Neuropeptide Y receptor type 1 (Homo sapiens), P25929. inhibition, % at 3.6 µM;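 active means inhibition above the campaign mean inhibition of all tested compounds plus 3 SD, cut at about 20% in these data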
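Material: HEK293 Y1/CNG channel cell line | Also added: NPY (25 nM), isoproterenol (1 µM), Ro 20-1724 (25 µM) | Compound: One concentration, 3.6 µM, in 0.4% DMSO | Schedule: 3 h dye uptake, 1 h room-temperature compound, 45 min post-isoproterenol | Signal: Membrane-potential fluorescent dye readout | Read-out: % inhibition of NPY effect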
NPY Y2 blocker: NPY-Y2 receptor antagonists, primary screen, cell-based. inhibition, % at 2.7 µM. NPY-Y2 expressing cells, antagonist mode. AID 793, 2007. 140,000 tested, 0.99% active. Neuropeptide Y receptor type 2 (Homo sapiens), P49146; in the data active means inhibition above about 17%
Furin inh: human furin inhibitors, primary screen, biochemical, fluorescence intensity | P09958 | inhibition, % at 20 µM or 30 µM | 220,000 tested, 0.061% active | purified furin, fluorogenic substrate cleavage | AID 463115, 2010; in the data active means inhibition above about 25%
Of the large screens only hits and unclear results are named; the others gave an inactive call.

O=C(O)CSc1nc(-c2cccs2)cc(C(F)(F)F)n1	none (no result: NPY Y2 blocker)
Cc1cccc(C(=O)NC(=S)Nc2ccccc2C(=O)O)c1	none (no result: NPY Y2 blocker)
CC1(C)NC(=O)N(CCSc2ccc(Cl)cc2)C1=O	none (no result: Cl transport mod)
CCn1c(CNc2ccc(Cl)cc2)nnc1SCC#N	none (no result: NPY Y2 blocker)
COC(=O)c1ccc(CSc2nc3ccc(C)cc3[nH]2)o1	none
CCC(CC)C(=O)OCC(=O)Nc1cc(OC)c([N+](=O)[O-])cc1C	none
COc1ccc(NC(=S)NC(=O)c2ccccc2Cl)cc1	Cl transport mod 20.6 (no result: NPY Y2 blocker)
O=C(COc1ccc(Br)cc1)Nc1ccc(Cc2ccncc2)cc1	none (no result: NPY Y2 blocker)
C/C(=N\Nc1ccccn1)c1ccc(S(=O)(=O)NCc2ccco2)cc1	none
Cc1ccc(-n2[nH]c(C)c(C=Nc3cc(C)ccn3)c2=O)cc1	Cl transport mod 4.2
CCSc1nc2ccccc2c(=O)n1CCc1ccc(OC)c(OC)c1	none (no result: Cl transport mod, NPY Y1 blocker, NPY Y2 blocker)
CCc1ccc2c(c1)cc(C)c1nnc(SCC(=O)Nc3cc(OC)c(OC)cc3C(=O)O)n12	none (no result: Cl transport mod, NPY Y2 blocker)
CSc1nc(Cl)c(Cc2ccc(OC(C)C)cc2)c(N(C)C)n1	NPY Y1 blocker 48.8, NPY Y2 blocker 30.0
CC(C)CN1C(=O)/C(=C/c2cccs2)NC1=S	Cl transport mod 39.7
COC(=O)c1cc2c(cc1Cl)N1CCCCCC1=NS2(=O)=O	none (no result: NPY Y1 blocker, NPY Y2 blocker)
COc1ccc(CNC(=O)C2CCCN(Cc3nc(-c4cccc(C)c4)oc3C)C2)cc1 (configuration not stated)	none (no result: NPY Y2 blocker)
COc1ccc(CN(CCN(C)C)Cc2ccccc2)c(OC)c1	NPY Y1 blocker 23, NPY Y2 blocker 20 (no result: Cl transport mod)
CCC(C)n1c(=S)[nH]c2c(sc3ccc([N+](=O)[O-])cc32)c1=O (configuration not stated)	Cl transport mod 52.6
COCCCNCC(O)COc1cccc2[nH]c(C)cc12 (configuration not stated)	NPY-Y1 PAM-ag 108, NPY-Y2 PAM-ag 101 (no result: NPY Y2 blocker)
Cc1ccc(C(=O)c2cc([N+](=O)[O-])ccc2N2CCCCC2)c(C)c1	NPY Y1 blocker 30, NPY Y2 blocker 22
Cc1ccccc1C(=O)NNC(=S)NC(=O)c1ccc(Cl)cc1Cl	Cl transport mod 28
CCOC(=O)C1CCCN(CC(O)COc2ccccc2C(C)=O)C1 (configuration not stated)	NPY-Y1 PAM-ag 62.0, NPY-Y2 PAM-ag 37.5 (no result: Cl transport mod)
Cc1ccc(-c2csc(=S)[nH]2)cc1	Cl transport mod 100 (no result: NPY Y2 blocker)
CC1(/[N+]([O-])=C/c2ccccc2F)CCCCC1=O (configuration not stated)	none (no result: NPY Y2 blocker)
COCCn1c(=O)[nH]c2cc(C(=O)NCC3CCCO3)ccc2c1=O (configuration not stated)	NPY-Y1 PAM-ag 74
O=c1[nH]c(C2CCCN(S(=O)(=O)c3ccccc3)C2)nc2c1nnn2Cc1ccccc1 (configuration not stated)	none
COc1cc(CCC(=O)Nc2ccc(Br)c(C(F)(F)F)c2)cc(OC)c1OC	none
O=C1N/C(=C/c2cccs2)C(=O)N1Cc1ccccc1F	none (no result: NPY Y2 blocker)
CC1CCC(C(C)C)C(OC(=O)Cn2c(-c3ccccc3)[n+](C)c3ccccc32)C1 (configuration not stated)	NPY Y1 blocker 112.1, NPY Y2 blocker 80.2
CCC(OC(=O)c1nsc(Cl)c1Cl)C(=O)NCc1cccs1 (configuration not stated)	none
C(=C\c1ccccc1)/CSc1nnc(-c2ccccn2)n1Cc1ccco1	NPY Y1 blocker 21, NPY Y2 blocker 20 (no result: Cl transport mod)
Cc1cc(C)nc(N/N=C/c2cc(C)n(CC(F)(F)F)c2C)n1	none (no result: NPY Y2 blocker)
Cc1nc2cc(NCc3ccccc3O)ccc2n1Cc1ccccc1	none (no result: NPY Y2 blocker)
COc1ccccc1NC(=O)N(Cc1cc2cc(OC)c(OC)cc2[nH]c1=O)CC1CCCO1 (configuration not stated)	Cl transport mod -3.31
Cc1ccc(NC(=O)c2ccccc2NS(=O)(=O)c2ccc(Cl)s2)cc1S(=O)(=O)N1CCOCC1	Cl transport mod -4.22
CCCC(=O)Nc1ccc(Cl)c(NC(=O)c2ccco2)c1	none
O=[N+]([O-])c1cccc(-c2nc(-c3cccs3)c(-c3cccs3)[nH]2)c1	none
C=CCN1N=C(c2ccc(NC(=O)c3ccccc3)cc2)CSC1=O	none (no result: Cl transport mod, NPY Y2 blocker)
CCOc1ccccc1-n1c(SCC(=O)N2CCCc3ccccc32)nnc1-c1cccnc1	none
COc1ccc(Nc2c([N+](=O)[O-])ccc3c2=NC2(CCCCC2)N=3)cc1	NPY-Y1 PAM-ag 43.7, NPY-Y2 PAM-ag 37.9 (no result: Cl transport mod, NPY Y2 blocker)
Cc1ccc(NC(=O)Cc2cc(C(=O)O)c3ccccc3n2)c(C)c1	NPY-Y1 PAM-ag 78, NPY-Y2 PAM-ag 80 (no result: NPY Y2 blocker)
CCOC(=O)c1c(-c2ccccc2)oc2ccc(O)c(CN(C)C)c12	NPY Y1 blocker 22, NPY Y2 blocker 25
c1ccc(Nc2c3c(nc4ccccc24)CCC3)cc1	NPY Y1 blocker 20 (no result: NPY Y2 blocker)
COc1ccc(C(=O)NC(=S)NCCc2ccccc2)cc1	none (no result: NPY Y2 blocker)
CSc1ccc(N/N=C(/C#N)S(=O)(=O)C(C)(C)C)cc1	Cl transport mod -4.62 (no result: NPY Y2 blocker)
CCN(C(=S)NC(=O)c1ccccc1Br)C1CCCCC1	Cl transport mod 63
CNC(=O)C1CC(=O)N(CCc2ccc(OC)cc2)C(=Nc2ccc(OC)cc2)S1 (configuration not stated)	Furin inh 27
O=C(Nc1ccc(F)cc1)c1ccccc1S(=O)(=O)c1ccccc1[N+](=O)[O-]	none
O=C(O)c1ccccc1C(=O)Nc1ccc(Br)c2cccnc12	none (no result: NPY Y2 blocker)
O=C(NC(=S)N1CCN(c2ccc(C(F)(F)F)cc2[N+](=O)[O-])CC1)c1cccs1	Cl transport mod 64
CC(C)CNC(=S)NC(=O)c1ccccc1Cl	Cl transport mod 49.8
CCOc1ccc(N2C(=O)CC(N(Cc3ccco3)C(=O)CCC(=O)O)C2=O)cc1 (configuration not stated)	none (no result: NPY Y2 blocker)
O=C(NC(=S)N1CCCCCC1)c1ccc(Cl)cc1Cl	Cl transport mod 88 (no result: NPY Y2 blocker)
COc1ccccc1CNc1nc2ccccc2n1CCN1CCCCC1	NPY Y1 blocker 22.6, NPY Y2 blocker 20.7 (no result: Cl transport mod)
COc1ccc2nc3cc(Cl)ccc3c(Nc3cc(C(C)C)c(O)cc3C)c2c1	NPY-Y1 PAM-ag 62, NPY-Y2 PAM-ag 59 (no result: NPY Y1 blocker, NPY Y2 blocker)
Cc1csc(SC(C)c2nc3scc(-c4ccccc4)c3c(=O)[nH]2)n1 (configuration not stated)	none (no result: NPY Y1 blocker, NPY Y2 blocker)
COc1ccsc1C(=O)Nc1ccc(F)cc1F	none (no result: Cl transport mod, NPY Y2 blocker)
CCOC(=O)C(=CNNc1cccc(Cl)c1)C(=O)OCC	NPY-Y1 PAM-ag 62, NPY-Y2 PAM-ag 54 (no result: NPY Y1 blocker, NPY Y2 blocker)
CCOC(=O)C1CCCN(CC(O)COc2ccc(OC)cc2C(C)(C)C)C1 (configuration not stated)	NPY-Y1 PAM-ag 41.2, NPY-Y2 PAM-ag 48.8
COc1ccc(N2CC(C(=O)O)CC2=O)cc1 (configuration not stated)	none
